Measurements taken from ChEMBL document CHEMBL4257441, “Protection effect of intracellular melanin from Lachnum YM156 and Haikunshenxi capsule combination on adenine-induced chronic renal failure in mice” (Medchemcomm, 2017).
Active and inactive are the calls of the source. The rule behind the calls is not given here.

Experiments:
[1] = test system: Mus musculus; assay: Protective effect against adenine-induced chronic renal failure in Kunming mouse assessed as nephridial MDA levels at 200 mg/kg, ig qd administered for 4 successive weeks with haikunshenxi capsule by thiobarbituric acid method (reference value: 5.05 +/- 0.15 nmol/ml); type: functional
[2] = test system: Mus musculus; assay: Protective effect against adenine-induced chronic renal failure in ig dosed Kunming mouse assessed as decrease in nephridial TNF-alpha levels administered as qd for 4 successive weeks; type: functional, organism-based
In short: (§1)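 CRF model made by chronic dietary adenine in male Kunming mice (20 ± 5 g); oral dosing at 100 or 200 mg kg–1, alone or with Haikunshenxi capsule; ten mice per group. Kidney tissue TNF-α, IL-1β and IL-6 measured as pg per mg protein, and iNOS activity as U mg–1 protein.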

[3] = test system: Mus musculus; assay: Protective effect against adenine-induced chronic renal failure in Kunming mouse assessed as reduction in number of adenine crystals in kidney at 200 mg/kg, ig qd administered for 4 successive weeks by haematoxylin and eosin dye-based optical microscopic method; type: functional, organism-based
In short: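 Kidneys were taken from male Kunming mice given an adenine diet plus oral melanin (100 or 200 mg kg–1), with or without Haikunshenxi capsule, ten per group. Histological sections were examined at 400× for glomeruli, tubules, adenine crystals, tubular atrophy and interstitial fibrosis.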

[4] = test system: Mus musculus; assay: Protective effect against adenine-induced chronic renal failure in ig dosed Kunming mouse assessed as decrease in blood urea nitrogen levels in serum administered as qd for 4 successive weeks with haikunshenxi capsule by diacetyl oxime method; type: functional, organism-based
In short: (§2)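 Adenine-fed CRF model in male Kunming mice (20 ± 5 g) housed at 18–20 °C on a 12 h light/dark cycle. Oral dosing at 100 or 200 mg kg–1, with or without Haikunshenxi capsule; ten mice per group. Serum creatinine, BUN, total protein and albumin measured, each group compared with the model group.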

[5] = test system: Mus musculus; assay: Protective effect against adenine-induced chronic renal failure in Kunming mouse assessed as nephridial GSH-PX levels at 200 mg/kg, ig qd administered for 4 successive weeks with haikunshenxi capsule by colorimetric method (reference value: 688.45 +/- 12.67 U/L); type: functional
[6] = test system: Mus musculus; assay: Protective effect against adenine-induced chronic renal failure in ig dosed Kunming mouse assessed as decrease in nephridial IL-6 levels administered as qd for 4 successive weeks with haikunshenxi capsule; type: functional, organism-based; in short: as §1
[7] = test system: Mus musculus; assay: Protective effect against adenine-induced chronic renal failure in ig dosed Kunming mouse assessed as increase in albumin levels in serum administered as qd for 4 successive weeks by bromocresol green colorimetric method; type: functional, organism-based; in short: as §2
[8] = test system: Mus musculus; assay: Protective effect against adenine-induced chronic renal failure in Kunming mouse assessed as nephridial GSH-PX levels at 100 mg/kg, ig qd administered for 4 successive weeks by colorimetric method (reference value: 688.45 +/- 12.67 U/L); type: functional
[9] = test system: Mus musculus; assay: Protective effect against adenine-induced chronic renal failure in ig dosed Kunming mouse assessed as increase in total protein levels in serum administered as qd for 4 successive weeks with haikunshenxi capsule by coomassie brilliant blue method; type: functional, organism-based; in short: as §2

Q: Which Activity [1] does the source give for `Cc1c(=O)c(=O)c2c3c[nH]c4c(C)c(=O)c(=O)c(c5c[nH]c1c52)c43` here?
A: 2.88 nmol/mL

Q: What about the Activity [2] of the same molecule?
A: Dose-dependent effect

Q: What about the Activity [3] of the same molecule?
A: Active

Q: What about the Activity [4] of the same molecule?
A: Dose-dependent effect

Q: And the Activity [5]?
A: 878.91 U/L

Q: And the Activity [6]?
A: Dose-dependent effect

Q: What about the Activity [7] of the same molecule?
A: Dose-dependent effect

Q: And the Activity [8]?
A: 743.09 U/L

Q: And the Activity [9]?
A: Dose-dependent effect
